From article PMC11134341 (Chemical Science, 2024)

Columns and labels:
CYP199A4 F182A/P90A = test: H2O2-dependent O-demethylation of benzoic acid derivatives, F182A/P90A; type: biochemical, Rhodopseudomonas palustris; settings: catalyzed by F182A/P90A; P450 1 μM, substrate 2 mM, H2O2 10 mM, Tris-HCl pH 7.4, 30 °C
In short: (§1)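 Purified CYP199A4 double mutant (1 μM), a methoxy-substituted benzoic acid substrate (2 mM) and H2O2 (10 mM, the only oxidant) in Tris–HCl pH 7.4 at 30 °C. Demethylation and further-oxidation products are quantified against a benzophenone internal standard and expressed as turnover number per P450.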

CYP199A4 F182A/D251H = test: H2O2-dependent O-demethylation, F182A/D251H; type: biochemical, Rhodopseudomonas palustris
In short: (§2)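 Enzyme (1 μM) is reacted with methoxy-substituted benzoic acid substrate (2 mM) and H2O2 (10 mM) as sole oxidant, in Tris–HCl pH 7.4 at 30 °C. Demethylation products are quantified chromatographically against a benzophenone internal standard, and activity is expressed as turnover number.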

CYP199A4 F182A/D251E = test: H2O2-dependent O-demethylation, F182A/D251E; type: biochemical, Rhodopseudomonas palustris
In short: as §2

CYP199A4 (wild type) = settings: WT CYP199A4; cited from earlier work
[1] = system: engineered CYP199A4 peroxygenase variants; test: O-demethylation by the library of engineered CYP199A4 peroxygenase variants; type: biochemical, Rhodopseudomonas palustris; settings: H2O2-dependent reaction
CYP199A4 F182A/V355A = test: H2O2-dependent O-demethylation of benzoic acid derivatives, F182A/V355A; type: biochemical, Rhodopseudomonas palustris; settings: catalyzed by F182A/V355A
In short: as §1

CYP199A4 F182A = biological target: T1, CYP199A4 F182A (Rhodopseudomonas palustris, UniProt Q2IU02, F183A); test: UV-visible spectral titration of substrate binding
T1 sequence (Q2IU02 1-410 F183A): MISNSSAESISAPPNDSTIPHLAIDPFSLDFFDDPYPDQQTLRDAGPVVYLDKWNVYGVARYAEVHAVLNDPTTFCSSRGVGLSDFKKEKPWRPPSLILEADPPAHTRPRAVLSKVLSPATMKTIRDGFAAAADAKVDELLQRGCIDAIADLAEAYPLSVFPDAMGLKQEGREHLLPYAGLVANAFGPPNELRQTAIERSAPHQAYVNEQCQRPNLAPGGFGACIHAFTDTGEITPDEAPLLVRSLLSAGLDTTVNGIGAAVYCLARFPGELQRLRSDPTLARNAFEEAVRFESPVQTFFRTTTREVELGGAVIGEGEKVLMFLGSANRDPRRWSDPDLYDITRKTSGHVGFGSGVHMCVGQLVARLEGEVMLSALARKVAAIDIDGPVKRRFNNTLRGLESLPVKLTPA

| Compound | O-demethylation / conversion by the examined CYP199A4 variants (in words) [1] | further results |
| --- | --- | --- |
| COc1ccc(C(=O)O)cc1 [Compound 1, 4-methoxybenzoic acid] | – | TON of demethylation product (CYP199A4 F182A/P90A): 1100 μM (μM P450)^−1; reduction of catalytic activity compared with F182A (CYP199A4 F182A/D251H): 50 fold; reduction of catalytic activity compared with F182A (CYP199A4 F182A/D251E): 50 fold; catalytic turnover number (TON) of H2O2-dependent demethylation (CYP199A4 (wild type)): 6 μM (μM P450)^−1 |
| COc1cccc(C(=O)O)c1 [Compound 2, 3-methoxybenzoic acid] | can be demethylated | – |
| COc1ccccc1C(=O)O [Compound 3, 2-methoxybenzoic acid] | no reaction product was detected | – |
| COc1cc(OC)cc(C(=O)O)c1 [Compound 6, 3,5-dimethoxybenzoic acid] | can be demethylated | – |
| COc1ccc(OC)c(C(=O)O)c1 [Compound 7, 2,5-dimethoxybenzoic acid] | not converted | – |
| COc1cccc(C(=O)O)c1OC [Compound 8, 2,3-dimethoxybenzoic acid] | not converted | – |
| COc1cc(C(=O)O)cc(OC)c1OC [Compound 9, 3,4,5-trimethoxy benzoic acid] | no conversions detected | – |
| COc1ccc(C(=O)O)cc1C [Compound 11, 3-methyl-4-methoxybenzoic acid] | – | TON of demethylation (CYP199A4 F182A/V355A; P450 1 μM, substrate 2 mM, H2O2 10 mM, Tris-HCl pH 7.4, 30 °C): 1290 μM (μM P450)^−1 |
| COc1c(C)cc(C(=O)O)cc1C [Compound 12, 3,5-dimethyl-4-methoxy benzoic acid] | – | Kd (CYP199A4 F182A): 123 µM; product formed (in words) (CYP199A4 F182A/V355A; H2O2-dependent reaction): a single product (not 3,5-dimethyl-4-hydroxybenzoic acid) |
| COc1c(Cl)cc(C(=O)O)cc1Cl [Compound 15, 3,5-dichloro-4-methoxy benzoic acid] | no conversions detected | – |
| COc1ccc(C(=O)O)cc1[N+](=O)[O-] [Compound 17, 4-methoxy-3-nitrobenzoic acid] | – | TON of demethylation product (CYP199A4 F182A/P90A): 926 μM (μM P450)^−1; TON of over-oxidation product 4,5-dihydroxy-3-nitrobenzoic acid (CYP199A4 F182A/P90A): 416 μM (μM P450)^−1 |
| COc1cc(C(=O)O)ccc1O [Compound 20, 4-hydroxy-3-methoxybenzoic acid] | not demethylated | – |
| COc1cc(C(=O)O)cc(OC)c1O [Compound 21, 4-hydroxy-3,5-dimethoxybenzoic acid] | did not convert | – |
